Experimental data published in ChEMBL document CHEMBL3232893, “Design of antiviral stapled peptides containing a biphenyl cross-linker” (Bioorg Med Chem Lett, 2014).
Bridge positions count the residues as written; N and C are the ends. Square brackets hold non-standard residues; d marks the D form. Peptide text beside a SMILES is read from it. R8 = C=CCCCCCC[C@@](C)(N)C(=O)O; S5 = C=CCCC[C@](C)(N)C(=O)O

Key:
[1] = Cytotoxicity against human TZM-bl cells after 3 days by XTT assay; type: cell-based
[2] = test system: Human immunodeficiency virus 1; assay: Antiviral activity against HIV-1 NL4-3-HXB2 pseudovirus co-transfected with luciferase gene infected in human TZM-bl cells assessed as reduction of luciferase production after 3 days by single-cycle neutralization assay; type: functional, organism-based; conditions: Human immunodeficiency virus 1, NL4-3-HXB2, TZM-bl, 72 h
Procedure, shortened: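 Single-cycle neutralization in TZM-bl cells; read-out is reduction of luciferase production. IC50 derived from dose-response.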

[3] = test system: Human immunodeficiency virus 1; assay: Antiviral activity against HIV-1 3B infected in human MT-2 cells assessed as reduction in p24 antigen level incubated for overnight measured on fourth day post infection by multi-cycle infection assay based sandwich ELISA; type: functional, organism-based; conditions: Human immunodeficiency virus 1, 3B, MT2
Procedure, shortened: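 Multi-cycle infection in MT-2 cells; read-out is reduction of p24 levels. IC50 derived from dose-response.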

[4] = Cytotoxicity against human MT2 cells after 4 days by XTT assay; type: cell-based
[5] = Drug uptake in human HEK293T cells assessed as increase in fluorescence at 5 uM after 2 hrs by confocal microscopy; type: ADME, cell-based; conditions: hek-293t
Procedure, shortened: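 HEK293T cells were incubated with 5 μM FITC-labeled peptide at 37°C for 2 h. Intracellular fluorescence was imaged by confocal microscopy, with DIC images alongside.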

[6] = Binding affinity to HIV-1 capsid protein C-terminal domain M184A/W185A mutant at 15 uM by isothermal titration calorimetric analysis; set-up: species or system Human immunodeficiency virus 1
Procedure, shortened: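 ITC: 350 μM CTD M184A/W185A mutant titrated in 10 μL aliquots into 15 μM peptide in the cell. The integrated binding isotherm was fitted to a single-site binding equation to give Kd.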

[7] = Binding affinity to HIV-1 C-terminal domain of capsid protein p24; set-up: species or system Human immunodeficiency virus 1

IC50 [2] | IC50 [3] | Drug uptake [5] | SMILES | CC50 at 72 h [1] | CC50 at 96 h [4] | Kd [6] | Kd [7]
1.4 µM | 4.1 µM | – | CC[C@H](C)[C@H](NC(C)=O)C(=O)N[C@@H](CO)C(=O)N[C@@H](Cc1ccccc1)C(=O)N[C@@H]1CSCc2ccc(cc2)-c2ccc(cc2)CSC[C@@H](C(=O)N[C@@H](CCC(=O)O)C(=O)N[C@@H](CO)C(=O)NCC(=O)N[C@@H](CO)C(N)=O)NC(=O)[C@H](Cc2ccc(O)cc2)NC(=O)[C@H](Cc2ccc(O)cc2)NC(=O)[C@H](CC(=O)O)NC(=O)[C@H](C)NC(=O)[C@H](CC(C)C)NC(=O)[C@H](CCC(=O)O)NC1=O | > 52 µM | 26 µM | – | –
17.3 µM | 14 µM | – | CC[C@H](C)[C@H](NC(C)=O)C(=O)N[C@@H](CO)C(=O)N[C@@H](Cc1ccccc1)C(=O)N[C@@H]1CSCc2ccc(cc2)-c2ccc(cc2)CSC[C@@H](C(=O)N[C@@H](CCC(=O)O)C(=O)N[C@@H](CO)C(=O)NCC(=O)N[C@@H](CO)C(N)=O)NC(=O)[C@H](C)NC(=O)[C@H](Cc2ccc(O)cc2)NC(=O)[C@H](CC(=O)O)NC(=O)[C@H](CC(C)C)NC(=O)[C@H](CC(C)C)NC(=O)[C@H](CCC(=O)O)NC1=O | > 107 µM | > 107 µM | – | –
– | – | Active | CC[C@H](C)[C@H](NC(=S)Nc1ccc(-c2c3ccc(=O)cc-3oc3cc(O)ccc23)c(C(=O)O)c1)C(=O)N[C@@H](CO)C(=O)N[C@@H](Cc1ccccc1)C(=O)N[C@@H]1CSCc2ccc(cc2)-c2ccc(cc2)CSC[C@@H](C(=O)N[C@@H](CCC(=O)O)C(=O)N[C@@H](CO)C(=O)NCC(=O)N[C@@H](CO)C(=O)O)NC(=O)[C@H](Cc2ccc(O)cc2)NC(=O)[C@H](Cc2ccc(O)cc2)NC(=O)[C@H](CC(=O)O)NC(=O)[C@H](CC(C)C)NC(=O)[C@H](CC(C)C)NC(=O)[C@H](CCC(=O)O)NC1=O | – | – | – | –
2 µM | 1.5 µM | – | CC[C@H](C)[C@H](N)C(=O)N[C@@H](CO)C(=O)N[C@@H](Cc1ccccc1)C(=O)N[C@]1(C)CCCCCC/C=C\CCC[C@@](C)(C(=O)N[C@@H](CCC(=O)O)C(=O)N[C@@H](CO)C(=O)NCC(=O)N[C@@H](CO)C(=O)O)NC(=O)[C@H](Cc2ccc(O)cc2)NC(=O)[C@H](Cc2ccc(O)cc2)NC(=O)[C@H](CC(=O)O)NC(=O)[C@H](CC(C)C)NC(=O)[C@H](CC(C)C)NC(=O)[C@H](CCC(=O)O)NC1=O (H-ISF[R8]ELLDYY[S5]ESGS-OH; staple (Z) 4-11) | > 189 µM | > 189 µM | – | –

SMILES | IC50 [2] | IC50 [3] | Drug uptake [5] | CC50 at 72 h [1] | CC50 at 96 h [4] | Kd [6] | Kd [7]
CC[C@H](C)[C@H](N)C(=O)N[C@H](C(=O)N[C@@H](Cc1ccccc1)C(=O)N[C@@H](CCC(=O)O)C(=O)N[C@@H](CC(=O)O)C(=O)N[C@@H](CC(C)C)C(=O)N[C@@H](CC(C)C)C(=O)N[C@@H](CC(=O)O)C(=O)N[C@@H](Cc1ccc(O)cc1)C(=O)N[C@@H](Cc1ccc(O)cc1)C(=O)NCC(=O)N1CCC[C@H]1C(=O)O)[C@@H](C)O (H-ITFEDLLDYYGP-OH) | > 135 µM | > 135 µM | – | > 135 µM | > 135 µM | 8.3 µM | 15 µM
